In PMC6349029 (Bioorganic & medicinal chemistry letters, 2018):

Tests used:
TRPC5 channel = target: T1, TRPC5 channel (Homo sapiens, UniProt Q9UL62); assay: TRPC5 % inhibition at single concentration, Syncropatch; type: cell-based; details: read-out: % inhibition at 3 μM, Table 3
T1 sequence (Q9UL62 1-973): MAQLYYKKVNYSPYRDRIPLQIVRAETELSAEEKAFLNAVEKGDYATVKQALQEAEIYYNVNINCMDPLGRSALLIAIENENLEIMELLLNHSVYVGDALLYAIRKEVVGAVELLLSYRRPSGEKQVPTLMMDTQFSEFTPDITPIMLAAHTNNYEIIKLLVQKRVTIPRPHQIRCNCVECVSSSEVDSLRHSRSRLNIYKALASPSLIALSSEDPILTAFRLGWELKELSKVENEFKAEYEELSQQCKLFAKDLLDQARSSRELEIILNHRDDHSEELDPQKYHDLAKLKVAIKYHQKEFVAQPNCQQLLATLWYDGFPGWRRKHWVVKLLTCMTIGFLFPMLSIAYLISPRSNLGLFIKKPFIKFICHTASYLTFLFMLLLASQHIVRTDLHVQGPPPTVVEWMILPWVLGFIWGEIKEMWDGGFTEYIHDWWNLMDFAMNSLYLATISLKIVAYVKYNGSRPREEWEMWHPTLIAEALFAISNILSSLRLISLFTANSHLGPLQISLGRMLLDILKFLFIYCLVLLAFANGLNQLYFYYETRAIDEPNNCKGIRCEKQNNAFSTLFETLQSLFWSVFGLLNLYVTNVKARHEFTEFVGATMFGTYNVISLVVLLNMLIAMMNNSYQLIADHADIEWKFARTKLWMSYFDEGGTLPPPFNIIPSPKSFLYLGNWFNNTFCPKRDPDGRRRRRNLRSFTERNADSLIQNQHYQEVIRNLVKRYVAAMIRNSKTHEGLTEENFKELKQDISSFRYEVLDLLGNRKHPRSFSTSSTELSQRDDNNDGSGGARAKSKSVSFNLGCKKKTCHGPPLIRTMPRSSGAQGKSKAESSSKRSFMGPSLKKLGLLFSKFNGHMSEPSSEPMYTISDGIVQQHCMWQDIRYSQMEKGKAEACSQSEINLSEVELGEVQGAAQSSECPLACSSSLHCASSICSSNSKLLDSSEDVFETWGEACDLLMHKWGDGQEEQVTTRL
Summary of the method: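 Automated patch-clamp (Syncropatch) first-pass screen of TRPC5 channel block. Each test compound was run at one concentration (3 μM) in a single well. Values were normalised so that the furfuryl-amine reference analogue's inhibition at 3 μM equals 100%. A reference inhibitor and DMSO served as controls on every plate. Recordings came from at least one session over two assay plates.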

TRPC4 = details: cited from earlier work
TRPC6 = details: cited from earlier work
[1] = tested on: animal models of kidney disease; details: previously shown; cited from earlier work
kidney filter = details: in vivo animal model; cited from earlier work

Compound	inhibition at 3 µM (TRPC5 channel) [%]	selectivity for TRPC5 over TRPC4 (TRPC4)	selectivity for TRPC5 over TRPC6 (TRPC6)	activity in animal models of kidney disease [1]	protection of the kidney filter (kidney filter)
c1ccc(Cn2c(NCc3ccco3)nc3ccccc32)cc1 [Compound 2]	100	selective	selective	active	–
Fc1ccc(Cn2c(NCc3ccco3)nc3ccccc32)cc1 [Compound 6o]	167	–	–	–	–
Cc1cc(N2CCCCC2)nc2ccccc12 [ML204]	–	–	–	–	protect the kidney filter
